Assay outcomes (PubChem BioAssay)
This is one part of a sample in which hits are shown more often than they occur.
E-sel inducer: induces E-selectin expression in human endothelial cells. P16581. HUVEC E-selectin immunofluorescence imaging; normalized: neutral wells 0, TNF-alpha wells 100. activation, % at 7.58 µM. 0.37% of 260,000 active. AID 686992;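 active means mean E-selectin-positive cell signal at least 10% of the positive control, reached in at least 60% of replicates, without over 20% cell loss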
Target sequence (P16581 whole entry, looked up): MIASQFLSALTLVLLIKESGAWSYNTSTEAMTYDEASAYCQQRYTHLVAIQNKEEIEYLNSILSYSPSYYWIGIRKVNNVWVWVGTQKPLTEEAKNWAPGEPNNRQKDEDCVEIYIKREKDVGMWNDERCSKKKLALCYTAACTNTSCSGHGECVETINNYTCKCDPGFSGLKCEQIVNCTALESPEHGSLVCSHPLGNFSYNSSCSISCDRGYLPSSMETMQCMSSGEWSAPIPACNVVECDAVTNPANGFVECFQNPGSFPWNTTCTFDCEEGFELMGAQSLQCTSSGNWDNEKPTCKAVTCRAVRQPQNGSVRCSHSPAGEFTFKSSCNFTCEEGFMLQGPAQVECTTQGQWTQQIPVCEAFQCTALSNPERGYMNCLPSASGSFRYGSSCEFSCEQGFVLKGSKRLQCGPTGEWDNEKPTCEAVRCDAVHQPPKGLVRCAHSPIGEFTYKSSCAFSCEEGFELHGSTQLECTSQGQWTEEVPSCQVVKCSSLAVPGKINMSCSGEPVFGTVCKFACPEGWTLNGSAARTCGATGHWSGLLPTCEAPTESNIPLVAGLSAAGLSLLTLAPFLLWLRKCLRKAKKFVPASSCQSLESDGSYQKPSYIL
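Test system – human umbilical vein endothelial cells (HUVEC), E-selectin induction · Input – 3,000 HUVEC seeded per well · Buffer or medium – EGM-2, gelatin · Compound dosing – single-point compound dose · Detection – immunofluorescence imaging · Measure – percent E-selectin-positive cells · Controls – TNF-alpha high, DMSO low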
XiGFP reactiv: activators of X-chromosome reactivation in mouse fibroblasts | XiGFP mouse fibroblasts, % GFP-positive cells imaging, 3 d; cells co-treated with 5-aza-dC sensitizer; scaled so ellipticine positive control = 100% | activation, % at 7.58 µM | 0.055% of 360,000 active;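 active means mean normalized replicate activation at least 10% and every replicate at or above 10%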;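 further: 0% = median of on-plate neutral control wells and 100% = ellipticine 6 µM median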
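Assay system: SV40-immortalized XiGFP fibroblast cells, line 68-5-11; buffer or medium: DMEM plus 5-aza-dC sensitizer; compound: one concentration, pinned; timing: compounds 3 days, fix/stain 15 min at room temperature; benchmarks: positive control ellipticine, 6 µM final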
Numbers without * were called inactive; ? = inconclusive; . = not tested or not shown.

SMILES	E-sel inducer	XiGFP reactiv
O=C(c1cccc(F)c1)N1CC(=O)N2[C@H](C1)[C@@H](c1ccc(C3=CCCC3)cc1)[C@@H]2CO	-0.1	0.0
C[C@H](CO)N1C[C@H](C)[C@H](CN(C)Cc2ccccc2)Oc2c(NC(=O)Nc3cccc4ccccc34)cccc2C1=O	-0.3	0.1
C[C@@H]1CN([C@@H](C)CO)C(=O)c2cc(NS(C)(=O)=O)ccc2O[C@@H]1CN(C)C(=O)Nc1ccc(C(F)(F)F)cc1	-3.9	0.0
O=C(NCCCO)/C(=C/c1ccc(-c2cccc([N+](=O)[O-])c2)o1)NC(=O)c1ccccc1	-0.9	0.5
C[C@H]1CN([C@@H](C)CO)C(=O)c2cccc(NS(C)(=O)=O)c2O[C@@H]1CN(C)Cc1ccncc1	204.1*	0.3
Cc1cccn2c(=O)c(/C=N/O)c(Nc3ccccc3F)nc12	59.3*	0.2
Cc1noc(C)c1NC(=O)N(C)C[C@H]1Oc2ccc(NC(=O)c3ccncc3)cc2C(=O)N([C@H](C)CO)C[C@@H]1C	364.9*	0.0
O=C(C[C@H]1C=C[C@@H](NC(=O)C2CC2)[C@@H](CO)O1)Nc1ccccc1	0.8	-0.1
COc1ccc(S(=O)(=O)Nc2ccc3c(c2)CC(=O)N([C@H](C)CO)C[C@@H](C)[C@@H](CN(C)C(=O)NC2CCCCC2)O3)cc1	55.2*	0.2
C[C@@H]1CN([C@H](C)CO)S(=O)(=O)c2ccc(-c3cccnc3)cc2O[C@@H]1CN(C)C(=O)C1CCCCC1	0.8	0.1
C[C@H](CO)N1C[C@H](C)[C@@H](CN(C)S(=O)(=O)c2cn(C)cn2)Oc2ccc(N(C)C)cc2C1=O	33.3*	0.3
Cc1[nH]c(C)c(S(=O)(=O)N2CCCCC2)c1C(=O)N1CCCC1	85.3*	0.1
C[C@H]1CN([C@@H](C)CO)C(=O)c2cc(NC(=O)CCC(F)(F)F)ccc2O[C@H]1CN(C)Cc1ccc(C(F)(F)F)cc1	18.5	0.0
COc1ccc(N2CCN(C(=O)c3cccc(NC4=NC5CS(=O)(=O)CC5S4)c3)CC2)cc1 (centres undefined)	52.9*	0.1
C[C@@H]1CN([C@H](C)CO)C(=O)Cc2cc(NC(=O)CCN3CCOCC3)ccc2O[C@H]1CN(C)S(C)(=O)=O	331.7*	0.1
C[C@H]1CN([C@@H](C)CO)C(=O)c2cccc(NS(=O)(=O)c3cccs3)c2O[C@@H]1CN(C)CC1CC1	-0.2	0.0
Cc1noc(C)c1NC(=O)N(C)C[C@@H]1Oc2ccc(NC(=O)c3ccncc3)cc2C(=O)N([C@@H](C)CO)C[C@@H]1C	-4.7	0.0
CCN1/C(=C/c2ccc3cc(C)ccc3[n+]2C)Sc2ccc3sccc3c21	?	0.6
C[C@@H]1CCCCO[C@@H](CN(C)CC2CCCCC2)[C@@H](C)CN([C@H](C)CO)C(=O)c2cc(NC(=O)Nc3cccc4ccccc34)ccc2O1	1.0	-0.8
CC(C)NC(=O)Nc1ccc2c(c1)C(=O)N([C@H](C)CO)C[C@@H](C)[C@H](CN(C)Cc1ccc(C(F)(F)F)cc1)O2	22.3	0.0
CC(NC(=O)/C(C#N)=C/c1ccc([N+](=O)[O-])o1)c1ccccc1 (centres undefined)	41.8*	42.7*
C[C@H]1CN([C@@H](C)CO)C(=O)Cc2cc(NC(=O)CCN3CCOCC3)ccc2O[C@H]1CN(C)S(C)(=O)=O	-3.2	0.0
O=C(O)C1CCN(c2nc(-c3ccccc3)c3cc(Br)ccc3n2)CC1	34.5*	0.3
O=S(=O)(Nc1cccc(-n2cnnn2)c1)c1ccccc1	.	0.0
CN1C(=O)c2cc(NC(=O)C3CCCC3)ccc2OC[C@@H]2O[C@@H](CC(=O)Nc3ccccc3)CC[C@H]21	0.0	0.2
SMILES	E-sel inducer	XiGFP reactiv
CNC(=O)c1cc2c(ccc3ccccc32)o1	78.3*	0.2
CC(C)NC(=O)N[C@@H]1C=C[C@@H](CC(=O)NCCCN(C)C)O[C@@H]1CO	0.0	0.0
COc1cc(OC)cc(C(=O)NNc2nc3cc4c(cc3s2)OCO4)c1	-0.1	0.9
C[C@@H]1CN([C@H](C)CO)C(=O)c2cc(NC(=O)c3ccncc3)ccc2O[C@@H]1CN(C)C(=O)Nc1ccc2c(c1)OCO2	39.8*	0.3
Cc1c(CC(=O)O)c(=O)oc2cc3occ(-c4ccccc4)c3cc12	-0.1	0.3
C[C@@H]1CN([C@H](C)CO)S(=O)(=O)c2ccc(-c3ccc(C#N)cc3)cc2O[C@H]1CN(C)C(=O)CN(C)C	-0.7	0.2
COc1cccc(CNC(=O)CN2C(=O)COc3ccc(S(=O)(=O)N4CCCCCC4)cc32)c1	42.8*	0.0
CSc1nc2ccsc2c(=O)n1-c1ccccc1	.	0.0
COc1ccc(S(=O)(=O)N(C)C[C@@H]2Oc3c(NC(=O)c4ccncc4)cccc3C(=O)N([C@@H](C)CO)C[C@H]2C)cc1	-9.5	-0.1
COCC(=O)Nc1ccc2c(c1)[C@H]1C[C@@H](CC(=O)N(C)C)O[C@@H](CO)[C@H]1O2	0.9	0.5
Cc1[nH]c2ccccc2c1/C=N/Nc1nc2ccccc2[nH]1	-0.5	17.2*
Cc1[nH]nc2c1C(c1ccco1)C(C#N)=C(N)O2 (centres undefined)	114.4*	0.0
C[C@@H]1CN([C@H](C)CO)C(=O)c2cc(NC(=O)CCC(F)(F)F)ccc2O[C@H]1CN(C)Cc1ccc(C(F)(F)F)cc1	-21.1	-0.1
Cc1ccc(S(=O)(=O)N2CCN(C(=O)COC(=O)c3ccccc3OC(F)F)CC2)c(C)c1	.	127.1*
CC(C)(C)[S@](=O)N1Cc2cc(C(=O)N[C@@H]3CCN(Cc4ccccc4)C3)nc(-c3cccc(-c4cccnc4)c3)c2[C@@H]1CCO	0.1	0.0
CC(=O)N(C)C[C@H]1Oc2ncc(C#Cc3ccccn3)cc2C(=O)N([C@H](C)CO)C[C@H]1C	0.0	-0.4
COc1ccc(C2C(C(=O)c3ccccc3)N3c4ccccc4C=CC3C2[N+](=O)[O-])cc1 (centres undefined)	119.6*	0.0
COc1ccccc1C(=O)Nc1ccc2c(c1)C(=O)N(C)C[C@H](OC)[C@@H](C)CN(C)[C@H](C)CO2	-0.2	0.4
C[C@@H]1CN([C@H](C)CO)C(=O)Cc2cc(NS(=O)(=O)c3ccc(F)cc3)ccc2O[C@@H]1CN(C)C(=O)NC1CCCCC1	-0.2	0.9
CC(=NNc1ccc2ccccc2n1)c1ccccn1	-0.3	32.8*
COc1ccc(N(C(=O)c2snc(C(N)=O)c2N)C(C(=O)NCc2ccc(F)cc2)c2ccc(C)o2)c(OC)c1 (centres undefined)	17.0	0.1
CCC(=O)N(C)C[C@@H]1Oc2ncc(-c3ccc(C#N)cc3)cc2C(=O)N([C@H](C)CO)C[C@@H]1C	0.2	0.0
COc1cccc(C(=O)Nc2ccc3c(c2)C(=O)N(C)[C@@H]2CC[C@@H](CC(=O)NCC(F)(F)F)O[C@@H]2CO3)c1	0.1	0.0
Cc1ccc(C(=O)N/C(=C/c2ccc(-c3ccc([N+](=O)[O-])cc3)o2)C(=O)NCCCN(C)C)cc1	0.1	61.8*
Cc1cccc(CC(=O)Nc2sc(C(C)C)cc2C(=O)N2CCOCC2)c1	66.8*	0.5
SMILES	E-sel inducer	XiGFP reactiv
CC(=NNc1ccc2ccccc2n1)c1ccccc1O	-0.2	0.0
CCOC(=O)Cc1nn(CC)c(=O)c2ccccc12	.	0.0
C[C@H]1CN([C@@H](C)CO)C(=O)c2cc(N(C)C)ccc2O[C@H]1CN(C)S(=O)(=O)c1cn(C)cn1	415.2*	-0.7
COc1cccc(NC(=S)NCc2ccc3c(c2)cc(C)n3C)c1	0.2	0.1
C[C@H]1CN([C@@H](C)CO)S(=O)(=O)c2ccc(C#CC3CCCC3)cc2O[C@@H]1CN(C)Cc1cccnc1	-1.5	-0.4
C[C@@H]1CN([C@H](C)CO)S(=O)(=O)c2ccc(-c3ccccc3)cc2O[C@@H]1CN(C)C(=O)C1CCC1	-0.1	-1.0
Cc1ccccc1OCCC(=O)N(Cc1ccccc1)c1c(N)n(Cc2ccccc2)c(=O)[nH]c1=O	0.0	0.6
COc1ccc(N(C)S(=O)(=O)c2ccc(C)cc2)c([N+](=O)[O-])c1	.	0.1
C[C@H]1CN([C@@H](C)CO)C(=O)c2cccc(NC(=O)Nc3cccc4ccccc34)c2O[C@H]1CN(C)Cc1ccccc1	-0.1	0.0
O=C(NCCc1ccccc1)C1C(=O)Nc2ccccc2C(=O)N1C1CCCCC1 (centres undefined)	207.3*	0.1
O=C1NC(=O)c2cc(Br)cc3cccc1c23	203.6*	0.2
CN(CC(=O)Nc1ccc2c(c1)OCO2)CC(=O)Nc1ccc(F)c(F)c1F	.	0.0
